Tests used:
Pseudomonas aeruginosa [1] = test: Antibacterial activity against Pseudomonas aeruginosa 9027 measured every 24 hrs for 5 days by conventional dilution method; type: functional
Outline: (§1)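 Broth dilution in nutrient broth, inoculum 3 × 10⁵ cfu/ml. MIC is the lowest concentration showing no growth, read visually every 24 h over 5 days. Run alongside a positive growth control and standard drug controls. Tests in duplicate, repeated twice.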

Bacillus cereus [2] = test: Antibacterial activity against Bacillus cereus 8035 measured every 24 hrs for 5 days by conventional dilution method; type: functional; outline: as §1
[3] = system: Trichophyton mentagrophytes; test: Fungicidal activity against Trichophyton mentagrophytes after 6 hrs; type: functional
Outline: (§2)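 Tubes of test compound (5 to 500 per ml, 1 mL in nutrient agar) with fungi were incubated at 26 °C for 6 h. Inocula were then prepared in Sabouraud dextrose broth and incubated at 26 °C. The fungicidal concentration is the one giving total cell death.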

Aspergillus niger [4] = test: Fungicidal activity against Aspergillus niger BKMF-1119 after 6 hrs; type: functional; conditions: BKMF-1119, 6 h; outline: as §2
[5] = system: Trichophyton mentagrophytes; test: Antifungal activity against Trichophyton mentagrophytes measured every 24 hrs for 14 days by conventional dilution method; type: functional
Outline: (§3)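 Dilution assay in Sabouraud dextrose broth, inoculum 2 × 10^3–4 cfu/ml. MIC is the lowest concentration with no visible growth after 14 days of incubation. Run alongside a positive growth control and standard drug controls. Tests in duplicate, repeated twice.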

[6] = Acute toxicity in ip dosed mouse; type: organism-based; conditions: in vivo
Outline: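 Mice; each compound given at 5 dose levels, 10 animals per dose (n = 50 per compound). Animals observed for 72 h; toxicity expressed as average lethal dose (LD50) calculated from mortality across dose groups.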

Candida albicans [7] = test: Fungicidal activity against Candida albicans 885-653 after 6 hrs; type: functional; conditions: 885-653, 6 h; outline: as §2
Staphylococcus aureus [8] = test: Bactericidal activity against Staphylococcus aureus 209p after 4 hrs; type: functional
Outline: (§4)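 Tubes contained 1 mL test compound in nutrient agar, 5 to 500 per ml. Bacteria in normal saline broth (3 × 10⁵ cfu/ml, 1 mL) were added and held 4 h, then transferred onto meal-peptone agar plates and incubated at 37 °C. MBC is the dilution giving total cell death.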

Escherichia coli [9] = test: Bactericidal activity against Escherichia coli F-50 after 4 hrs; type: functional; conditions: F-50, 4 h; outline: as §4
Candida albicans [10] = test: Antifungal activity against Candida albicans 885-653 measured every 24 hrs for 14 days by conventional dilution method; type: functional; outline: as §3
Bacillus cereus [11] = test: Bactericidal activity against Bacillus cereus 8035 after 4 hrs; type: functional; conditions: Bacillus cereus, 8035, 4 h; outline: as §4
Escherichia coli [12] = test: Antibacterial activity against Escherichia coli F-50 measured every 24 hrs for 5 days by conventional dilution method; type: functional; outline: as §1
Pseudomonas aeruginosa [13] = test: Bactericidal activity against Pseudomonas aeruginosa 9027 after 4 hrs; type: functional; conditions: Pseudomonas aeruginosa, 9027, 4 h; outline: as §4
Aspergillus niger [14] = test: Antifungal activity against Aspergillus niger BKMF-1119 measured every 24 hrs for 14 days by conventional dilution method; type: functional; outline: as §3
Staphylococcus aureus [15] = test: Antibacterial activity against Staphylococcus aureus 209p measured every 24 hrs for 5 days by conventional dilution method; type: functional; outline: as §1

Structure (SMILES)	MIC (Pseudomonas aeruginosa [1]) [µg/mL]	MIC (Bacillus cereus [2]) [µg/mL]	MFC [3] [µg/mL]	MFC (Aspergillus niger [4]) [µg/mL]	MIC [5] [µg/mL]	LD50 [6] [mg/kg]	MFC (Candida albicans [7]) [µg/mL]	MBC (Staphylococcus aureus [8]) [µg/mL]	MBC (Escherichia coli [9]) [µg/mL]	MIC (Candida albicans [10]) [µg/mL]	MBC (Bacillus cereus [11]) [µg/mL]	MIC (Escherichia coli [12]) [µg/mL]	MBC (Pseudomonas aeruginosa [13]) [µg/mL]	MIC (Aspergillus niger [14]) [µg/mL]	MIC (Staphylococcus aureus [15]) [µg/mL]
CCCCCCCCC[n+]1cccc(-c2nc(-c3ccccc3)c3c(=O)n(CCCCCC)c4ccccc4n23)c1.[I-]	> 500	0.78	> 500	> 500	> 500	52.5	500	5	> 500	500	500	> 500	> 500	> 500	0.78
CCCCCCn1c(=O)c2c(-c3ccccc3)nc(-c3ccc[n+](Cc4ccccc4)c3)n2c2ccccc21.[Cl-]	> 500	6.3	> 500	> 500	500	61.1	500	50	> 500	7.8	> 500	> 500	> 500	> 500	0.97

Reference: ChEMBL document CHEMBL2407024, “Antimicrobial activity of imidazo[1,5-a]quinoxaline derivatives with pyridinium moiety” (Eur J Med Chem, 2013)
